The source made the active and inactive calls. The rule behind the calls is not given here.
Assays:
[1] = molecular target: T1, Hydroxycarboxylic acid receptor 3 (Homo sapiens, UniProt P49019); test: Agonist activity at human GPR109b […] assessed as decrease in intracellular cAMP level upto 50 uM by HTRF assay; format: functional, cell-based
[2] = molecular target: T1, Hydroxycarboxylic acid receptor 3; test: Agonist activity at human GPR109b expressed in human adipocytes assessed as decrease in intracellular cAMP level by HTRF assay; format: functional, cell-based
Method in brief: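 Whole-cell cAMP Dynamic2 HTRF assay at GPR109b. Results are given as pEC50, the negative log of molar EC50, with log SD errors and n in parentheses. Compounds with no response are marked not active. Efficacy is judged relative to niacin.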

[3] = system: Mus musculus; test: Effect on cutaneous flushing response in C57BL/6 mouse at 100 mg/kg; format: functional, organism-based; set-up: dose 100 mg/kg
Method in brief: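 Male C57 Bl/6 mice given 100 mg/kg. Cutaneous vasodilation is measured as a surrogate for flushing.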

[4] = system: Rattus norvegicus; test: Reduction in 4-fluoro-5-methyl-pyrazole-3-carboxylic acid-induced plasma free fatty acid level in fasted male Sprague-Dawley rat at 1 mg/kg; format: functional, organism-based; set-up: dose 1 mg/kg
Method in brief: (§1)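 Fasted male Sprague–Dawley rats dosed orally at 0.1, 1 or 10 mg/kg. Plasma free fatty acid levels are followed over time, with 10 mg/kg oral niacin as the comparator.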

[5] = system: Rattus norvegicus; test: Reduction in 4-fluoro-5-methyl-pyrazole-3-carboxylic acid-induced plasma free fatty acid level in fasted male Sprague-Dawley rat at 10 mg/kg; format: functional, organism-based; set-up: dose 10 mg/kg; method in brief: as §1

T1 sequence (P49019 whole entry): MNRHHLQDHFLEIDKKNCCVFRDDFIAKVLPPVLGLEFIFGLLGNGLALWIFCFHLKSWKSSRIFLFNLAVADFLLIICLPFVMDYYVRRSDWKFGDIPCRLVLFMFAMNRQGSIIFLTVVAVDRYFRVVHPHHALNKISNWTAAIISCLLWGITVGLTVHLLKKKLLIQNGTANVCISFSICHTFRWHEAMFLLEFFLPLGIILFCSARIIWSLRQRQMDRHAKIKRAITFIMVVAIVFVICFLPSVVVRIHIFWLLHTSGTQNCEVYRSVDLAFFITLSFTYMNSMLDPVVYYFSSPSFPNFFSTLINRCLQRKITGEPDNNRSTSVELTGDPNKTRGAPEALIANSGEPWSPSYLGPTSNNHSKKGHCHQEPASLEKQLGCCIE

Row | Structure (SMILES) | Activity [1] | Activity [2] | other results
1 | O=C(O)c1cc(C2CCC2)n[nH]1 | inactive | inactive | 
2 | CC(C)c1cc(-c2nnn[nH]2)n[nH]1 | inactive |  | 
3 | O=C(O)c1n[nH]c(C2CC2)c1F | inactive | inactive | 
4 | CCCc1cc(-c2nnn[nH]2)n[nH]1 |  |  | EC50 ([2]; read-out: EC50): 860 µM; EC50 ([2]; read-out: Log EC50 (converted)): 0.724 µM
5 | Cc1cc(-c2nnn[nH]2)n[nH]1 | inactive |  | 
6 | CCCCc1cc(-c2nnn[nH]2)n[nH]1 |  |  | EC50 ([2]; read-out: Log EC50 (converted)): 7.59 µM
7 | CCCCc1[nH]nc(-c2nnn[nH]2)c1F | inactive | inactive | 
8 | CCc1cc(C(=O)O)[nH]n1 | inactive | inactive | 
9 | CCCCc1[nH]nc(C(=O)O)c1F | inactive | inactive | 
10 | Cc1[nH]nc(C(=O)O)c1F | inactive | inactive | Activity [3]: Active; Activity [4]: Active; Activity [5]: Active
11 | Cc1[nH]nc(C(=O)O)c1Cl | inactive | inactive | 
12 | CCCCc1[nH]nc(C(=O)O)c1Br | inactive | inactive | 
13 | O=C(O)c1cccnc1 [NIACIN] |  |  | EC50 ([2]; read-out: Log EC50 (converted)): 75.9 µM
14 | CCCCc1cc(C(=O)O)n[nH]1 |  |  | EC50 ([2]; read-out: Log EC50 (converted)): 11.7 µM
15 | CCCCCc1cc(C(=O)O)[nH]n1 |  |  | EC50 ([2]; read-out: Log EC50 (converted)): 18.6 µM
16 | CCc1[nH]nc(-c2nnn[nH]2)c1F |  |  | EC50 ([2]; read-out: Log EC50 (converted)): 12.3 µM
17 | CC(C)c1cc(C(=O)O)n[nH]1 |  |  | EC50 ([2]; read-out: Log EC50 (converted)): 41.7 µM
18 | CCCc1cc(C(=O)O)n[nH]1 | inactive | inactive | 
19 | Fc1c(-c2nnn[nH]2)n[nH]c1C1CC1 | inactive | inactive | 
20 | c1c(-c2nnn[nH]2)n[nH]c1C1CC1 |  |  | EC50 ([2]; read-out: EC50): 3.6 µM; EC50 ([2]; read-out: Log EC50 (converted)): 3.24 µM
21 | Cc1[nH]nc(-c2nnn[nH]2)c1F | inactive | inactive | 
22 | CCc1[nH]nc(C(=O)O)c1C | inactive | inactive | 
23 | c1cc(-c2nnn[nH]2)n[nH]1 | inactive |  | 
24 | CCc1[nH]nc(C(=O)O)c1F | inactive | inactive | 
25 | O=C(O)c1cc[nH]n1 | inactive | inactive | 
26 | O=C(O)c1cc(C2CC2)n[nH]1 | inactive | inactive | 
27 | Cc1cc(C(=O)O)n[nH]1 | inactive | inactive | 

Source: ChEMBL document CHEMBL1137460, “Fluorinated pyrazole acids are agonists of the high affinity niacin receptor GPR109a” (Bioorg Med Chem Lett, 2007)
